Assays:
Cavia porcellus [1] = species: Cavia porcellus; experiment: Evaluated for inhibition of slow reacting substance of anaphylaxis (SRS-A) induced contractions in guinea pig ileum strips; type: functional
Method in brief: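 Guinea pig ileum strips were contracted with SRS-A at 5.0 units/mL, the level giving 50% of maximal contraction. Each compound was tested in duplicate at three concentrations giving 10–90% inhibition. IC50 was obtained by linear regression.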

Thromboxane-A synthase = target: T1, Thromboxane-A synthase (Homo sapiens, UniProt P24557); experiment: Inhibition of human platelet thromboxane synthase (TXA2) was determined in human platelets
T1 sequence (P24557 whole entry): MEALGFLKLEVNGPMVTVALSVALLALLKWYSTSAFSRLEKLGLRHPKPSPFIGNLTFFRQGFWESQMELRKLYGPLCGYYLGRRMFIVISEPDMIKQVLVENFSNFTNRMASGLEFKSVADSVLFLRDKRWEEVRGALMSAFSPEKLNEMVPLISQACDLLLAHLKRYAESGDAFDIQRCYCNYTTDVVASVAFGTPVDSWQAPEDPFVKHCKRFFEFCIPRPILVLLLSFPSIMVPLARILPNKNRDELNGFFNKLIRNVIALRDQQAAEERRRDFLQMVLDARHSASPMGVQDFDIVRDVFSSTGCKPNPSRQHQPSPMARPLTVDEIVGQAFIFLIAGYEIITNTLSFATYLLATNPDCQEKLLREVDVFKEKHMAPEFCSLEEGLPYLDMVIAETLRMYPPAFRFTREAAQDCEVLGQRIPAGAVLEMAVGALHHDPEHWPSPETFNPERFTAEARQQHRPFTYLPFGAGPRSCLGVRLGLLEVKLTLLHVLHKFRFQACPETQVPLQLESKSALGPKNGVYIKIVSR
Method in brief: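 The enzyme source was microsomal fractions of human platelets. Conversion of [14C]PGH2 to [14C]TXB2 ran 2 min at 22 °C and was then stopped. Products were ether-extracted, separated by TLC and counted. Compounds were tested in triplicate at three log-spaced concentrations, and IC50 was obtained by linear regression.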

Cavia porcellus [2] = experiment: In vivo inhibition of LTE4 (leukotriene)-induced bronchoconstrictions in guinea pig and percent inhibition was reported at 10 mg/Kg administered intravenously; type: functional; settings: iv
Method in brief: (§1)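 Guinea pigs pretreated with propranolol were challenged with LTE4. The drug was given either 10 mg/kg iv 30 s before challenge or 100 mg/kg orally 2 h before. Bronchoconstriction was scored as percent inhibition versus control animals. Oral ID50 was calculated from varying oral doses.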

Cavia porcellus [3] = experiment: In vivo inhibition of LTE4 (leukotriene)-induced bronchoconstrictions in guinea pig and percent inhibition was reported at 100 mg/Kg administered perorally; type: functional; settings: po; method in brief: as §1
Rattus norvegicus [4] = experiment: In vivo inhibition of LTE4 (leukotriene)-induced skin wheal formation in rat
Rattus norvegicus [5] = experiment: In vivo inhibition of LTE4 (leukotriene)-induced skin wheal formation in rat and percent inhibition was reported at 100 mg/Kg administered perorally; settings: po
Rattus norvegicus [6] = experiment: In vivo inhibition of LTE4 (leukotriene)-induced skin wheal formation in rat and percent inhibition was reported at 10 mg/Kg administered intravenously; settings: iv
Cavia porcellus [7] = experiment: (§2) In vivo inhibition of LTE4 (leukotriene)-induced administration; type: functional
Cavia porcellus [8] = experiment: as §2; type: functional; remark: listed apart in the source
Cavia porcellus [9] = species: Cavia porcellus; experiment: Ability to inhibit bronchoconstriction induced in actively sensitized guinea pig by antigen-induced de novo biosynthesis of SRS-A; type: functional
Cavia porcellus [10] = experiment: In vivo inhibition of LTE4 (leukotriene)-induced bronchoconstrictions in guinea pig and ID50 was reported perorally; type: functional; method in brief: as §1
Rattus norvegicus [11] = experiment: Compound was evaluated in vivo by rat passive cutaneous anaphylaxis test (PCA) after oral administration; type: functional
Cavia porcellus [12] = species: Cavia porcellus; experiment: Ability to inhibit bronchoconstriction in guinea pig induced by histamine
Rattus norvegicus [13] = experiment: In vivo inhibition of LTE4 (leukotriene)-induced skin wheal formation in rat; remark: listed apart in the source
Cavia porcellus [14] = species: Cavia porcellus; experiment: Ability to inhibit bronchoconstriction in guinea pig induced by platelet activating factor
Rattus norvegicus [15] = experiment: Compound was evaluated in vivo by rat passive cutaneous anaphylaxis test (PCA)after oral administration; settings: read-out: ID50 (the source's name)
Cavia porcellus [16] = experiment: In vivo inhibition of LTE4 (leukotriene)-induced bronchoconstrictions in guinea pig after oral administration; type: functional; method in brief: as §1
Rattus norvegicus [17] = experiment: In vivo inhibition of LTE4 (leukotriene)-induced skin wheal formation in rat determined after (iv) administration of a dose of 10 mg/kg
Rattus norvegicus [18] = experiment: In vivo inhibition of LTE4 (leukotriene)-induced skin wheal formation in rat determined after (po) administration of a dose of 100 mg/Kg

Structure (SMILES)	IC50 (Cavia porcellus [1]) [µM]	IC50 (Thromboxane-A synthase) [nM]	further results
CC(CCCc1cccnc1)NC(=O)c1ccc2nc3ccc(C(C)C)cc3c(=O)n2c1 (centres undefined)	8	1000	
Cc1nccn1CCCCNC(=O)c1ccc2nc3ccc(C(C)C)cc3c(=O)n2c1	9	5000	
CC(C)c1ccc2nc3ccc(C(=O)NCCSCc4cccnc4)cn3c(=O)c2c1	5	600	
CC(C)c1ccc2nc3ccc(C(=O)NCCCCOc4cccnc4)cn3c(=O)c2c1.Cl.Cl	0.8	50	inhibition in vivo at 10 mg/kg (Cavia porcellus [2]): 94%; inhibition in vivo at 100 mg/kg (Cavia porcellus [3]): 60%; IC50 (Rattus norvegicus [4]): 100 mg/kg; inhibition in vivo at 100 mg/kg (Rattus norvegicus [5]): 56%; inhibition in vivo at 10 mg/kg (Rattus norvegicus [6]): 64%
CC(C)c1ccc2nc3ccc(C(=O)N(C)CCCCc4cccnc4)cn3c(=O)c2c1	1	600	
CC(C)c1ccc2nc3ccc(C(=O)NCCCc4cccnc4)cn3c(=O)c2c1	5	100	
CC(C)c1ccc2nc3ccc(C(=O)NCCCCCCc4cccnc4)cn3c(=O)c2c1	1		inhibition in vivo at 10 mg/kg (Cavia porcellus [2]): 71%; inhibition in vivo at 100 mg/kg (Cavia porcellus [3]): 28%; inhibition in vivo at 100 mg/kg (Rattus norvegicus [5]): 62%; inhibition in vivo at 10 mg/kg (Rattus norvegicus [6]): 70%
Cc1cc2nc3ccc(C(=O)NCCCCc4cccnc4)cn3c(=O)c2cc1C	7	100	
CC(C)c1ccc2nc3ccc(C(=O)NCCCCCc4cccnc4)cn3c(=O)c2c1.Cl.Cl	1	100	Inhibition (Cavia porcellus [7]): 84%; Inhibition (Cavia porcellus [8]): 21%; inhibition in vivo at 100 mg/kg (Rattus norvegicus [5]): 65%; inhibition in vivo at 10 mg/kg (Rattus norvegicus [6]): 61%
CC(C)c1ccc2nc3ccc(C(=O)NCCc4cccnc4)cn3c(=O)c2c1	10	4000	
CC(C)c1ccc2nc3ccc(C(=O)NCCCCn4ccnc4)cn3c(=O)c2c1.Cl.Cl	1	200	ID50 mg/kg (Cavia porcellus [9]): 50; ID50 mg/kg (Cavia porcellus [10]): 47; inhibition in vivo at 10 mg/kg (Cavia porcellus [2]): 87%; inhibition in vivo at 100 mg/kg (Cavia porcellus [3]): 87%; ID50 mg/kg (Rattus norvegicus [11]): 20; ID50 mg/kg (Cavia porcellus [12]): 39; IC50 (Rattus norvegicus [13]): 46 mg/kg; ID50 mg/kg (Cavia porcellus [14]): 13; inhibition in vivo at 100 mg/kg (Rattus norvegicus [5]): 63%; inhibition in vivo at 10 mg/kg (Rattus norvegicus [6]): 26%
CC(C)c1ccc2nc3ccc(C(=O)NCCCCc4ccncc4)cn3c(=O)c2c1.Cl.Cl	1	100	ID50 mg/kg (Cavia porcellus [10]): 57; inhibition in vivo at 10 mg/kg (Cavia porcellus [2]): 89%; inhibition in vivo at 100 mg/kg (Cavia porcellus [3]): 73%; IC50 (Rattus norvegicus [4]): 90 mg/kg; inhibition in vivo at 100 mg/kg (Rattus norvegicus [5]): 63%; inhibition in vivo at 10 mg/kg (Rattus norvegicus [6]): 54%
CC(C)c1ccc2nc3ccc(C(=O)O)cn3c(=O)c2c1			ED50 (Rattus norvegicus [15]): 0.45 mg/kg
COc1ccc2nc3ccc(C(=O)NCCCCc4cccnc4)cn3c(=O)c2c1	10	200	
CC(C)c1ccc2nc3ccc(C(=O)NCCCCc4cncnc4)cn3c(=O)c2c1	5	200	
Cc1ccc2nc3ccc(C(=O)NCCCCc4cccnc4)cn3c(=O)c2c1	5	100	
CC(C)c1ccc2nc3ccc(C(=O)NC(C)(C)CCCc4cccnc4)cn3c(=O)c2c1	5	500	
CC(CCc1cccnc1)NC(=O)c1ccc2nc3ccc(C(C)C)cc3c(=O)n2c1 (centres undefined)	5	300	
COc1ccc2c(=O)n3cc(C(=O)NCCCCc4cccnc4)ccc3nc2c1	> 10	20	
CC(C)c1ccc2nc3ccc(C(=O)NCCCCc4ccccn4)cn3c(=O)c2c1	1	> 10000	
O=C(NCCCCc1cccnc1)c1ccc2nc3ccc(O)cc3c(=O)n2c1	3	50	
O=C(NCCCCc1cccnc1)c1ccc2nc3cc(Cl)ccc3c(=O)n2c1	8	20	
CC(C)Oc1ccc2nc3ccc(C(=O)NCCCCc4cccnc4)cn3c(=O)c2c1	10	60	
CC(C)c1ccc2nc3ccc(C(=O)NCCCCc4cccnc4)cn3c(=O)c2c1	1	200	ID50 mg/kg (Cavia porcellus [16]): 60; Inhibition (Cavia porcellus [7]): 94%; Inhibition (Cavia porcellus [8]): 76%; IC50 (Rattus norvegicus [4]): 70 mg/kg; inhibition in vivo at 10 mg/kg (Rattus norvegicus [17]): 60%; inhibition in vivo at 100 mg/kg (Rattus norvegicus [18]): 61%
O=C(NCCCCc1cccnc1)c1ccc2nc3ccc(Br)cc3c(=O)n2c1	> 10	100	
O=C(NCCCCc1cccnc1)c1ccc2nc3cc4c(cc3c(=O)n2c1)CCCC4	9	300	
O=C(NCCCCc1cccnc1)c1ccc2nc3ccccc3c(=O)n2c1	5	20	
CC(C)c1ccc2nc3ccc(C(=O)NCCCCCCCc4cccnc4)cn3c(=O)c2c1	> 10	200	
O=C(O)c1ccc(OCCn2ccnc2)cc1 [DAZOXIBEN]	> 10		inhibition in vivo at 10 mg/kg (Cavia porcellus [2]): 88%; inhibition in vivo at 100 mg/kg (Cavia porcellus [3]): 81%; inhibition in vivo at 100 mg/kg (Rattus norvegicus [5]): 11%; inhibition in vivo at 10 mg/kg (Rattus norvegicus [6]): 9%
CCCc1c(OCC(O)COc2ccc3c(=O)cc(C(=O)O)oc3c2CCC)ccc(C(C)=O)c1O (centres undefined) [FPL-55712]		10000	inhibition in vivo at 10 mg/kg (Cavia porcellus [2]): 98%; inhibition in vivo at 100 mg/kg (Cavia porcellus [3]): 23%; inhibition in vivo at 100 mg/kg (Rattus norvegicus [5]): 2%; inhibition in vivo at 10 mg/kg (Rattus norvegicus [6]): 88%

— ChEMBL document CHEMBL1123873, “N-(heterocyclic alkyl)pyrido[2,1-b]quinazoline-8-carboxamides as orally active antiallergy agents” (J Med Chem, 1987)
